pIC50: −log10 of the molar value. Values after ≈ are worked out from the molar mass of the structure shown.
Legend:
[1] = Percentage of compound converted to 9-aminocamptothecin for hydrolysis by beta-Glucuronidase( incubated at pH 7.0 for 2 hr at 37 degrees Celsius at the concentration 0.01 ug/mL); assay type: ADME; settings: buffer, pH 7, 2 h
Procedure, shortened: (§1)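 The reaction was quenched with ice-cold MeOH/5% H₃PO₄ (6/1) and centrifuged. Supernatant was analysed by reversed-phase C18 HPLC with fluorescence detection (ex 397/em 482 nm) to give the % converted to 9-aminocamptothecin.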

[2] = Percentage of compound converted to 9-aminocamptothecin for hydrolysis by beta-Glucuronidase( incubated at pH 7.0 for 2 hr at 37 degrees Celsius at the concentration 0.1 ug/mL); assay type: ADME; settings: buffer, pH 7, 2 h; procedure, shortened: as §1
[3] = Percentage of compound converted to 9-aminocamptothecin for hydrolysis by beta-Glucuronidase(incubated at pH 7.0 for 2 hr at 37 degrees Celsius at the concentration 0.5 ug/mL); assay type: ADME; settings: buffer, pH 7, 2 h; procedure, shortened: as §1
[4] = Solubility is determined at pH 4.0; assay type: physicochemical; settings: buffer
Procedure, shortened: (§2)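 Excess solid was equilibrated 24 h at 25 °C in 100 mM phosphate buffer pH 4.0, or in βG buffer (acetic acid/bis-tris/triethanolamine) pH 7.0. Samples were filtered through 0.22 µm, diluted in mobile phase and quantified by C18 HPLC (45% MeOH/25 mM phosphate pH 2.55, fluorescence ex 397/em 482 nm) against calibration curves. Values are in mg/mL.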

[5] = Solubility is determined at pH 7.0; assay type: physicochemical; settings: buffer; procedure, shortened: as §2
[6] = Percentage of compound converted to 9-aminocamptothecin for hydrolysis by beta-Glucuronidase( incubated at pH 7.0 for 2 h at 37 degrees Celsius at the concentration 0.05 ug/mL); assay type: ADME; settings: buffer, pH 7, 2 h; procedure, shortened: as §1
[7] = Cytotoxicity expressed as the concentration that inhibited incorporation of [3H]thymidine into cellular DNA of human cervical cells (CaSki); assay type: functional, cell-based
Procedure, shortened: (§3)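 Exponentially growing tumour cells, 1-1.5 × 10⁴ cells/well, in RPMI with 10% bovine serum plus penicillin/streptomycin, exposed 72 h (37 °C, 5% CO₂) to a drug concentration series. Drugs were dissolved in DMSO (≤0.5% final) or in medium. [³H]thymidine incorporation into DNA was read after PBS wash and trypsin harvest. IC50 was interpolated from log dose-response curves, as means of 1-3 experiments in triplicate.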

[8] = Cytotoxicity in the presence of beta-Glucuronidase (betaG, 5 micro g/ml) towards human cervical cells(CaSki); assay type: functional, cell-based
Procedure, shortened: (§4)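 Same 72 h [³H]thymidine-incorporation assay (1-1.5 × 10⁴ cells/well in RPMI/10% bovine serum, 37 °C, 5% CO₂), with β-glucuronidase added at 5 µg/mL alongside the drug concentration series. Controls were medium or 0.5% DMSO. IC50 was interpolated from log dose-response curves, as means of 1-3 experiments in triplicate.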

[9] = system: COLO 205; test: Cytotoxicity expressed as the concentration that inhibited incorporation of [3H]thymidine into cellular DNA of human colorectal cells (COLO 205); assay type: functional, cell-based; procedure, shortened: as §3
[10] = system: COLO 205; test: Cytotoxicity in the presence of beta-Glucuronidase (betaG, 5 micro g/ml) towards human colorectal cells(COLO 205); assay type: functional, cell-based; procedure, shortened: as §4
[11] = system: NCI-H928; test: Cytotoxicity expressed as the concentration that inhibited incorporation of [3H]-thymidine into cellular DNA of human lung carcinoma cells (H928); assay type: functional, cell-based; procedure, shortened: as §3
[12] = system: NCI-H928; test: Cytotoxicity in the presence of beta-Glucuronidase (betaG, 5 micro g/ml) towards human lung carcinoma cells (H928); assay type: functional, cell-based; procedure, shortened: as §4
[13] = system: HT-29; test: Cytotoxicity expressed as the concentration that inhibited incorporation of [3H]thymidine into cellular DNA of human colorectal cells (HT-29); assay type: functional, cell-based; procedure, shortened: as §3
[14] = system: HT-29; test: Cytotoxicity in the presence of beta-Glucuronidase (betaG, 5 micro g/ml) towards human colorectal cells (HT-29); assay type: functional, cell-based; procedure, shortened: as §4
[15] = system: HepG2; test: Cytotoxicity expressed as the concentration that inhibited incorporation of [3H]thymidine into cellular DNA of human hepatocellular cells (HepG2); assay type: functional, cell-based; procedure, shortened: as §3
[16] = system: HepG2; test: Cytotoxicity in the presence of beta-Glucuronidase (betaG, 5 micro g/ml) towards human hepatocellular cells (HepG2); assay type: functional, cell-based; procedure, shortened: as §4
[17] = system: HepG2; test: Cytotoxicity expressed as the concentration that inhibited incorporation of [3H]-thymidine into cellular DNA of human hepatocellular cells (HepG2); assay type: functional, cell-based; procedure, shortened: as §3

SMILES	solubility [4] [mg/mL]	solubility [5]	pIC50 [7]	pIC50 ([9]; colo 205)	pIC50 [11]	pIC50 [13]	pIC50 [15]	pIC50 [16]	pIC50 ([7]; Homo sapiens)	pIC50 ([9]; Homo sapiens, COLO 205)	further results
CC[C@@]1(O)C(=O)OCc2c1cc1n(c2=O)Cc2cc3c(NC(=O)OCc4ccc(O[C@@H]5O[C@H](C(=O)O)[C@@H](O)[C@H](O)[C@H]5O)cc4)cccc3nc2-1	0.5 (≈ 725 µM)	110 mg/kg	6.72	6.70	6.52	6.82	6.96	8.54			Conversion [1]: 45%; Conversion [2]: 98%; Conversion [3]: 92%; Conversion [6]: 92%; pIC50 [8]: 8.11; pIC50 ([10]; colo 205): 8.10; pIC50 [12]: 8.10; pIC50 ([14]; ht-29): 8.18
CC[C@@]1(O)C(=O)OCc2c1cc1n(c2=O)Cc2cc3c(N)cccc3nc2-1 [9-AMINOCAMPTOTHECIN]	0.006 (≈ 16.5 µM)	0.06 mg/mL (≈ 165 µM)			8.10	8.13	8.46		8.07	8.18	
CC[C@@]1(O)C(=O)OCc2c1cc1n(c2=O)Cc2cc3c(NC(=O)OCc4ccc(O[C@@H]5O[C@H](C(=O)[O-])[C@@H](O)[C@H](O)[C@H]5O)cc4)cccc3nc2-1.[K+]	25		6.29	6.34				8.17			pIC50 ([8]; Homo sapiens): 8.04; pIC50 ([10]; Homo sapiens, COLO 205): 8.09; pIC50 ([14]; Homo sapiens, HT-29): 7.96; pIC50 [17]: 6.55
CC[C@@]1(O)C(=O)OCc2c1cc1n(c2=O)Cc2cc3ccccc3nc2-1 [CAMPTOTHECIN]					8.11		8.20		8.07	8.27	

Source: ChEMBL document CHEMBL1132107, “Design and synthesis of water-soluble glucuronide derivatives of camptothecin for cancer prodrug monotherapy and antibody-directed enzyme prodrug therapy (ADEPT)” (J Med Chem, 1999)
